This note sets out measurements from PubChem BioAssay AID492985 (Sanford-Burnham Center for Chemical Genomics, 2010).

In this experiment the target is Apelin receptor (Homo sapiens) (UniProt P35414). Kind of experiment: apelin receptor activation by small molecules – cell-based, CHO-K1 AGTRL-1, PathHunter luminescence, set 3, SAR follow-up (AID 492985). Conditions: CHO-K1 APJ beta-arrestin PathHunter. The method in brief: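 Assay system: CHO-K1 AGTRL-1 (APJ) PathHunter β-arrestin cell line. Dosing: compound dose-response series with DMSO equalised across wells. Incubation: compound exposure 90 min at 25 °C, detection reagent 60 min. Signal: luminescence from β-gal fragment complementation upon β-arrestin recruitment. Controls: apelin-13 reference wells, 30 nM as dispensed.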
Apelin receptor (Homo sapiens), sequence (P35414 whole entry, looked up, the tested form may be a part): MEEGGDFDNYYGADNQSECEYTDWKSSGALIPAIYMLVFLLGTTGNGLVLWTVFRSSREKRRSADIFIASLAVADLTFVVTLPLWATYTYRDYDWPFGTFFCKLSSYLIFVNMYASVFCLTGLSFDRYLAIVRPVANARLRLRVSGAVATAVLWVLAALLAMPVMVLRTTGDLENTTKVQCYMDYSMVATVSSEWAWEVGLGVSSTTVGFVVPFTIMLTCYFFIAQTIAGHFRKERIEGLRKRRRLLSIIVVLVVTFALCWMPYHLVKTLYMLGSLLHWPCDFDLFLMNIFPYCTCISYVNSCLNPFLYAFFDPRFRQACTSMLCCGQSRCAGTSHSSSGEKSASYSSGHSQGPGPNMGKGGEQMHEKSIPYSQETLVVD
One may read the EC50 as the concentration needed to bring the measured effect to its halfway point. For the compound `CC1=CC(=O)C(C(C)C)=C/C1=N/OS(=O)(=O)c1ccc(F)cc1`, the 50% effective concentration (EC50) is 7.15 µM.

Consider `CC1=CC(=O)C(C(C)C)=C/C1=N/OS(=O)(=O)c1ccc(C#N)cc1`, for which the EC50 was 3.52 µM.

As to `CC1=CC(=O)C(C(C)C)=C/C1=N/OS(=O)(=O)c1ccc(C(C)C)cc1`, the 50% effective concentration (EC50) was 5.56 µM.
